MrgX1 allo act: positive allosteric modulators of MrgX1, primary screen, HEK293 cells, Fluo-4 calcium flux; FDSS; stronger effect = higher value; B-score at 10 µM; hit rate 0.63% among 310,000; AID 588675, 2011;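 active = plate-corrected calcium response at least 3 library SD above typical, normal starting fluorescence, not activating the receptor alone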;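 note: compound read alongside a low EC10 to EC30 dose of BAM8-22 agonist; peak minus trough fluorescence over baseline measured at the second addition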
Target sequence (Q96LB2 whole entry, looked up): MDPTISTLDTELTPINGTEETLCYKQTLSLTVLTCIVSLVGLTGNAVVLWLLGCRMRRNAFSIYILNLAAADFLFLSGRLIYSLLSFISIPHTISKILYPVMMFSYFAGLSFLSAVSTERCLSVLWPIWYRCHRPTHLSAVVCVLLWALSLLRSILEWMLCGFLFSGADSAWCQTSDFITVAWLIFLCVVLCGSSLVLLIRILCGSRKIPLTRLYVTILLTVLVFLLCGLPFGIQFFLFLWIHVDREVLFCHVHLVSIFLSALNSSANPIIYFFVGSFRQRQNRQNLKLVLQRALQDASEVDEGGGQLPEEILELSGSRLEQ
MrgX1 agonist: agonists of human MrgX1 receptor, primary screen, HEK293 cells, Fluo-4 calcium flux | Mas-related G-protein coupled receptor member X1 (Homo sapiens), Q96LB2 | B-score at 10 µM | Fluo-4 calcium fluorescence, agonist mode; stronger effect = higher value | hit rate 0.44% among 310,000 | AID 588627, 2011;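 active = calcium response B-score plate-corrected fluorescence ratio at least 3 library SD, with starting fluorescence B-score inside 5 SD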
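Material – MrgX1-expressing HEK293 cells · Input – 15,000 cells seeded per well · Dosing – compound as first of three additions · Times – overnight seeding, then 1 h dark dye loading · Measured by – kinetic Fluo-4 NW fluorescence of intracellular calcium · Read-out – B-scored fluorescence response ratio · Benchmarks – positive and negative control wells on each plate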
RGS4 inh: RGS4 inhibitors, primary screen, cell-based, HEK293 M3R inducible RGS4, calcium flux | hit rate 0.45% among 310,000 | Fluo-4 calcium flux; stronger effect = higher value; triggered by carbachol at its EC20 | B-score at 10 µM;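 active = B-score, a plate-corrected calcium signal, over three deviations above library mean, with baseline fluorescence within five deviations of library mean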;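 note: RGS4 expression induced by doxycycline in cells with stable M3 receptor; B-score is computed from the integrated fluorescence ratio over baseline after carbachol; higher B-score means a larger calcium signal and so more RGS4 inhibition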
Target sequence (P49798 whole entry, looked up): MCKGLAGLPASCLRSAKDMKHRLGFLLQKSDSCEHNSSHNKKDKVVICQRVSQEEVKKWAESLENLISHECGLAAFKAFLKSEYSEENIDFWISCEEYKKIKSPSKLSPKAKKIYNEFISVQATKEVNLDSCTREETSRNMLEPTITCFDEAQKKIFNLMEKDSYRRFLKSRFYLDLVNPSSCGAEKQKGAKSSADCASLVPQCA
MrgX1 antag: antagonists of human MrgX1 receptor, primary screen, HEK293 cells, Fluo-4 calcium flux. B-score at 10 µM. AID 588676, 2011. hit rate 1.3% among 310,000. BAM8-22 antagonism; stronger effect = lower value. Mas-related G-protein coupled receptor member X1 (Homo sapiens), Q96LB2;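 active = calcium-response B-score plate-corrected more than 3 library SD below zero, starting fluorescence within 5 deviations, no agonist response on first addition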;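 note: peak minus trough fluorescence over baseline after final BAM8-22 challenge near maximal dose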
RGS4 act: RGS4 potentiators or activators, primary screen, cell-based, HEK293 M3R inducible RGS4, calcium flux; carbachol calcium flux Fluo4; stronger effect = lower value; B-score at 10 µM; hit rate 0.92% among 310,000; AID 463111, 2010;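 active = B-score of the integrated calcium signal more than 4 SD below the library mean, with starting fluorescence not abnormally high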;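 note: negative B-score means reduced calcium response which marks RGS4 activation or potentiation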
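System – HEK293 FlpIn-TREx cells, stable M3R, doxycycline-inducible RGS4 · Reagent – ECmax carbachol challenge · Times – compound preincubation 20 min at room temperature before agonist · Technique – Fluo4 fluorescence kinetic imaging of calcium · Measure – B score of integrated Fluo4 ratio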
MrgX1 PAM conf: MrgX1 positive allosteric modulators, duplicate retest, confirmation, HEK293 cells, Fluo-4 calcium flux. shares compounds with MrgX1 allo act. Fluo-4 calcium fluorescence, FDSS. activation (ratio percentage), % at 10 µM. hit rate 13% among 1,200. AID 602413, 2012;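 active = ratio at least 3 SD above the weak peptide control, stable starting fluorescence, no direct agonism earlier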;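 note: compound followed by low BAM8-22 agonist challenge near EC20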
HEK293 Ca flux: nonspecific calcium signal in parental HEK293, confirmation, counter-screen for MrgX1 antagonist project, parental HEK293 cells, Fluo-4 calcium flux; fluorescence ratio F(max-min)/F0 at 10 µM; hit rate 2% among 4,000; Fluo-4 calcium fluorescence, FDSS; shares compounds with MrgX1 antag;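 active = duplicate-averaged calcium fluorescence ratio at least three times the standard deviation of buffer wells, a nonspecific response in parental cells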
HEK293 Ca counter: calcium response in parental HEK293 cells, primary screen, counter-screen for MrgX1 allosteric activator project, cell-based, Fluo-4 calcium flux, duplicate | fluorescence ratio F(max-min)/F0 at 10 µM | hit rate 0.4% among 4,000 | shares compounds with MrgX1 antag | Fluo-4 fluorescence ratio; stronger effect = higher value;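 active = calcium fluorescence ratio, averaged over duplicates, at least 3 SD of the buffer-well ratio, meaning a nonspecific response in receptor-free cells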;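 note: untransfected parental HEK293 lacking MrgX1 used as counterscreen for MrgX1 allosteric activators; fluorescence change taken during the second addition on a kinetic imager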
HEK293 Ca cntr2: calcium response in parental HEK293 cells, primary screen, counter-screen for MrgX1 agonist project, cell-based, Fluo-4 calcium flux, duplicate, agonist mode; shares compounds with MrgX1 antag; Fluo-4 calcium fluorescence (FDSS); stronger effect = higher value; fluorescence ratio F(max-min)/F0 at 10 µM; hit rate 8.7% among 4,000; AID 624115, 2012;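 active = calcium fluorescence ratio at least three times the spread of buffer wells, meaning a non-specific response in parental cells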
Numbers stand for hits; – = inactive; · = no result given. A selection: hits, their analogues and other compounds. The true share with any hit is near 3.5%.

SMILES | MrgX1 allo act | MrgX1 agonist | RGS4 inh | MrgX1 antag | RGS4 act | MrgX1 PAM conf | HEK293 Ca flux | HEK293 Ca counter | HEK293 Ca cntr2
Cc1sc2ncn(CCn3cnc4sc(C)c(C)c4c3=O)c(=O)c2c1C | 13.5 | – | – | – | – | – | – | – | –
CCOC(=O)c1cnc(-c2ccccc2)nc1N | 10 | – | – | – | – | – | – | – | –
CCOC(=O)C1(Cc2ccccc2Cl)CCN(Cc2csc(C(C)=O)c2)CC1 | – | – | – | – | – | · | · | · | ·
CC1CCCN(S(=O)(=O)c2ccc(C(=O)Nc3nnc(-c4ccccc4Cl)o3)cc2)C1 (stereo unspecified) | 8.7 | – | – | – | – | – | – | – | –
CCc1nnc(NC(=O)c2cc(-c3ccccn3)nc3ccc(Br)cc23)s1 | – | – | – | – | – | · | · | · | ·
CCOc1ccc(CCNC(=O)CSc2n[nH]c(N)n2)cc1OCC | – | – | – | – | – | · | · | · | ·
O=C(Cn1cc2c(n1)CCCCC2)Nc1ccccc1Br | 9.31 | – | – | – | – | 23.5% | – | – | –
CC(C)CN(C(=O)CSc1nnnn1-c1ccccc1)c1c(N)n(CC(C)C)c(=O)[nH]c1=O | – | – | – | – | – | · | · | · | ·
O=C(CP(=O)(c1ccccc1)c1ccccc1)Nc1nc2ccc(Cl)cc2s1 | – | – | – | – | – | · | · | · | ·
O=c1c(Cl)c(O)c2cccc3c4ccccc4n1c23 | – | – | – | – | – | · | · | · | ·
C=C(C)COc1ccc(-c2ncncc2-c2ccccc2)c(O)c1 | – | – | – | – | – | · | · | · | ·
O=C1C(=O)N(CCN2CCOCC2)C(c2ccncc2)/C1=C(/O)c1ccc2c(c1)OCO2 (stereo unspecified) | 7.7 | – | – | – | – | – | – | – | –
CC(=O)NNC(=O)c1sc(=S)n2c1[nH]c(=O)c1sccc12 | – | – | – | – | – | · | · | · | ·
NC(N)=Nc1nc(-c2ccccc2)c2cc(F)ccc2n1 | – | – | – | – | – | · | · | · | ·
COc1ccc(S(=O)(=O)N2CCC(C(=O)NCCC(=O)NCc3ccccc3OC)CC2)cc1 | – | – | – | – | – | · | · | · | ·
CCC(=O)N(c1ccc(C(=O)O)cc1)c1nc(-c2ccc(OC)cc2)c(C)s1 | 6.5 | – | – | – | – | – | – | – | –
CC(=O)N(CCc1ccccc1)Cc1cc2ccc(C)c(C)c2[nH]c1=O | 8.57 | – | – | – | – | 2.4% | – | – | –
CC(=O)NNC(=O)c1[nH]c2ccc(Cl)cc2c1-c1ccccc1 | – | – | – | – | – | · | · | · | ·
c1ccc2c(-c3cn4ccccc4n3)c[nH]c2c1 | – | – | – | – | – | · | · | · | ·
Oc1ccc(Oc2ncc(Cl)cc2Cl)cc1 | 8.8 | – | – | – | – | – | – | – | –
CSc1ncccc1C(=O)NC1CC(C)(C)Cc2c1cnn2-c1ccccc1C (stereo unspecified) | 17 | – | – | – | – | – | – | – | –
C=CCCCCc1nc2ccccc2c(=O)n1N | – | – | – | – | – | · | · | · | ·
COc1ccc(NC(=O)c2ccc(NC(=O)c3cccs3)cc2)cc1 | – | – | – | – | – | · | · | · | ·
COc1cc(C)ccc1OCc1cc(C(=O)N2CCCCCCC2)no1 | – | – | – | – | – | · | · | · | ·
Cc1ccc(C(=O)Nc2cccc(C(F)(F)F)c2)cc1NC(=O)c1csc(-c2ccncc2)n1 | – | – | – | – | – | · | · | · | ·
SMILES | MrgX1 allo act | MrgX1 agonist | RGS4 inh | MrgX1 antag | RGS4 act | MrgX1 PAM conf | HEK293 Ca flux | HEK293 Ca counter | HEK293 Ca cntr2
CCOC(=O)N1CCC(NC(=O)c2cc(COc3ccccc3SC)on2)CC1 | – | – | – | – | – | · | · | · | ·
CCc1cc(=O)oc2cc(C)cc(OC(C)C(=O)NCCCn3ccnc3)c12 (stereo unspecified) | – | – | – | – | – | · | · | · | ·
Cn1cccc1C(=O)OCC(=O)N1CC(=O)Nc2ccccc21 | – | – | – | – | – | · | · | · | ·
CN(C)S(=O)(=O)c1ccc(C(=O)OCC(=O)NCc2ccccc2)cc1 | 8.4 | – | – | – | – | – | – | – | –
COC(=O)c1sc(NC(=S)NC(=O)c2ccccc2C)nc1C | 7.3 | – | – | – | – | – | – | – | 56
COc1ccccc1C(=O)N/C(=C\c1cn(S(=O)(=O)N(C)C)c2ccccc12)C(=O)N1CCCC1 | – | – | – | – | – | · | · | · | ·
Cc1nnc(SCC(=O)c2cc(C)n(-c3ccc4c(c3)OCO4)c2C)s1 | 16 | – | – | – | – | – | – | – | –
COCCN(CCOC)S(=O)(=O)c1ccc(Cl)nc1 | – | – | – | – | – | · | · | · | ·
O=C(Nc1ccc(Cl)c(Cl)c1)c1ccccc1 | 8 | – | · | – | · | – | – | – | –
Cc1cccc(C(=O)N[C@H](C(=O)Nc2nccs2)C(C)C)c1 | 24 | – | – | – | – | – | – | – | –
C/C(=N\NC(=O)c1cc2ccccc2cc1O)c1cc2ccccc2o1 | 22 | – | – | – | – | – | – | – | –
COc1ccccc1NC(=O)Cc1noc(CSc2nnc(C)s2)n1 | – | – | – | – | – | · | · | · | ·
CC1CCCC(NC(=O)CN2C(=O)c3cccnc3Oc3ccc(Cl)cc32)C1C (stereo unspecified) | 11 | – | – | – | – | – | – | – | 78
CCOC(=O)N1CCN(S(=O)(=O)N2CCCC(C(=O)NC(C)c3ccccc3)C2)CC1 (stereo unspecified) | – | – | – | – | – | · | · | · | ·
COc1ccc(N2CCN(CC(O)COCc3ccccc3)CC2)cc1 (stereo unspecified) | 7.7 | – | – | – | – | – | – | – | –
CNCCOc1ccccc1-c1ccccc1 | – | – | – | – | – | · | · | · | ·
Nc1nc(OCC(F)(F)F)cc(Oc2ccccc2F)n1 | 9.8 | – | – | – | – | – | – | – | –
Cc1nc2cc3c(cc2c(C)c1C(=O)OC(C)C)OCO3 | 7.06 | – | – | – | – | – | – | – | –
COCCn1c(C)cc(C2=NNC(=Nc3ccccc3)SC2)c1C | – | – | – | – | – | · | · | · | ·

Assay outcomes from PubChem.
